TRPC6 inh = blocks the mouse TRPC6 cation channel; HEK293-TRPC6, membrane potential dye, ACh-evoked depolarization; stronger effect = lower value; B-score at 10 µM; 310,000 compounds, 1.1% hits; AID 2553;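 active = B-score under library mean minus 3 SD, initial fluorescence not abnormally high, positive integrated signal ratio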;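 note: B-score derived from integrated fluorescence ratio over the kinetic read; more negative B-score means stronger inhibition of depolarization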
Target sequence (Q61143 whole entry, looked up): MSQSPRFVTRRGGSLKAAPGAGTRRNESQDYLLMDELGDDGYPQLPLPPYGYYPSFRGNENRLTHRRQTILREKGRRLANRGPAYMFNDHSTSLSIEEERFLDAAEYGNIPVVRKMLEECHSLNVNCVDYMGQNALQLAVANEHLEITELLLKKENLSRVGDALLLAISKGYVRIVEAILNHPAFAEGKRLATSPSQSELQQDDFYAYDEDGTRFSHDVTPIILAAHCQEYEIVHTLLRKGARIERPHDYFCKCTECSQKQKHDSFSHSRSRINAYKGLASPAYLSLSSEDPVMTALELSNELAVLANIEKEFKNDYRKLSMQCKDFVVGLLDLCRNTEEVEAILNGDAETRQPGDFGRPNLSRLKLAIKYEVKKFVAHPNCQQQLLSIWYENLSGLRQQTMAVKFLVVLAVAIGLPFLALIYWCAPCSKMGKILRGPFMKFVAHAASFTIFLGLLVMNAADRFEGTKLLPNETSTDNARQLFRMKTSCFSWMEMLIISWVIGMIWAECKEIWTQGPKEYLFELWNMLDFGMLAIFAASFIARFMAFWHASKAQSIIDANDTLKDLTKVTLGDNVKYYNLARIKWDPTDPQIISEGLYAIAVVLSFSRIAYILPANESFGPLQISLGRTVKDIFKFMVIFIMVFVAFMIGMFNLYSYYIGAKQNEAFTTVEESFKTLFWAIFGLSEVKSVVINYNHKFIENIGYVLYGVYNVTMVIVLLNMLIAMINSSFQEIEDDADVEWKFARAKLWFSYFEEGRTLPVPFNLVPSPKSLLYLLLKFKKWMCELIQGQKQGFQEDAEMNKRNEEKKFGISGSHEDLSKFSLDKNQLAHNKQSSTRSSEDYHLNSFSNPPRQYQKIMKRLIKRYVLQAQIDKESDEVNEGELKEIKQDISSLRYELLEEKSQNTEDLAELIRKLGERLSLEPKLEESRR
TRPC4 agonist = opens the mouse TRPC4 cation channel; HEK293 TRPC4beta/mu-opioid, Fluo4 calcium fluorescence; stronger effect = higher value; B-score at 10 µM; 310,000 compounds, 0.49% hits; AID 2237;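 active = B-score above 5 SD of library B-scores, and initial fluorescence ratio not above library mean plus 5 SD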;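 note: positive B-score marks a calcium rise read as TRPC4 activation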
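System: HEK293 cells stably co-expressing mouse TRPC4beta and mu-opioid receptor; Schedule: Fluo4 dye loading 45 min at room temperature, 110 s recording; Detection: Fluo4 fluorescence, kinetic; Evaluation: B-scored integrated calcium fluorescence ratio; Controls: buffer (low) and maximal DAMGO (high).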
TRPC4 potent = allosteric potentiators of mouse TRPC4 channel; HEK293 TRPC4beta/mu-opioid, DAMGO EC20, Fluo-4 Ca2+ flux; stronger effect = higher value; B-score at 10 µM; 310,000 compounds, 0.42% hits;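 active = B-score of calcium response area above 5 SD of library B-scores, with initial fluorescence ratio within 5 SD of library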;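 note: B-score of integrated fluorescence ratio over time as area under calcium response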
TRPC4 inh = inhibitors of mouse TRPC4 channel; Q9QUQ5; HEK293 TRPC4beta/mu-opioid, DAMGO-evoked Fluo4 calcium flux; stronger effect = lower value; B-score at 10 µM; 300,000 compounds, 0.39% hits;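 active = B-score over 3 SD under the library average, no early fluorescence shift, positive overall ratio signal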
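Assay system: TRPC4beta/mu-opioid receptor HEK293 cell line; compound dosing: single concentration per test compound; detection: Fluo4 Ca2+ flux fluorescence; evaluation: per-well B score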
TRPC6 activator = activators of mouse TRPC6 channel; Q61143; HEK293-TRPC6 membrane potential dye fluorescence; stronger effect = higher value; B-score at 10 µM; 310,000 compounds, 0.13% hits; AID 2550;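 active = B-score of the integrated fluorescence ratio above library mean plus 3 SD, and starting fluorescence ratio within library mean plus 5 SD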;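 note: higher score means more depolarization so channel activation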
* = called active by the depositor; i = inactive. Shown are actives, neighbours in structure and some others; about 2.3% of the full set was active somewhere.

SMILES	TRPC6 inh	TRPC4 agonist	TRPC4 potent	TRPC4 inh	TRPC6 activator
Cc1ccc(-n2cc(CN3CCN(Cc4nccn4C)CC3)c(-c3ccc(F)cc3)n2)cc1	i	i	i	i	i
COc1ccc2c(C)cc(N3CCCCCC3)nc2c1	i	i	i	-10*	i
COc1ccc(CNC(=O)c2cc3c(=O)n4cccc(C)c4nc3n(CC3CCCO3)c2=N)cc1 (stereo unspecified)	i	i	i	i	i
COc1ccc(-c2ccc(CNCc3ccccn3)o2)cc1Cl	i	i	i	-8*	i
CCn1c2ccc(F)cc2c2nnc(NN)nc21	i	i	18*	i	i
Cc1ccc(NC(=O)c2cccc(C(=O)OC(C)C)n2)c(Br)c1	i	i	i	i	i
COc1ccc(C(CNC(=O)C(Cc2ccccc2)NC(N)=O)N(C)C)cc1 (stereo unspecified)	i	112*	i	i	i
COc1cccc(NC(=O)CN2C(=O)CSc3ccc(S(=O)(=O)N4CCCCC4)cc32)c1	i	i	i	i	i
O=C(Cc1cccs1)Nc1ccon1	i	i	i	i	i
COc1ccccc1N1CCN(C(=O)c2sc3nc(C)nc(N4CCN(c5ccccn5)CC4)c3c2C)CC1	i	i	i	-7*	i
CN(C)CCCN(C(=O)CCc1ccccc1)c1nc2c(F)cccc2s1	i	i	i	i	i
Cc1cc([N+](=O)[O-])c(C)cc1-c1ccc(/C=N/NC(=O)Cn2nnnc2N)o1	i	i	i	i	i
COc1cccc(-c2nn(C)c3sc(C(=O)NCCCN(C)Cc4ccccc4)cc23)c1	i	57*	i	i	i
O=C(C[n+]1ccc(C(=O)NCc2ccccc2)cc1)c1ccc(OC(F)F)cc1	i	i	10*	i	i
CCN1CCN(c2nc(C)c3c(n2)CC(C)CC3=O)CC1 (stereo unspecified)	i	i	15*	i	i
CCOC(=O)C1(Cc2ccccc2)CCN(Cc2cnn(C(C)C)c2)CC1	i	55*	i	i	i
Cc1ccc2nc3c(cc2c1)c(C)nn3-c1ccccc1	i	i	i	i	i
NCCCNC(=O)c1cc2ccccc2[nH]1	i	106*	i	i	i
c1ccc(-c2cc3c(N4CCN(c5ncccn5)CC4)ncnc3s2)cc1	i	i	i	i	i
Cc1cccc(Cc2cnc(N3C(=N)SC(C)C3=O)s2)c1 (stereo unspecified)	i	i	i	i	i
CCOC(=O)C1(CCOc2ccccc2)CCN(Cc2cccc(OC)c2OC)CC1	i	74*	i	i	i
O=C(Cc1nc2ccccc2[nH]1)c1ccc(Cl)cc1	i	i	i	i	i
COc1cc(/C=C2/C(=N)N3N=C(CC(=O)N4CCOCC4)SC3=NC2=O)ccc1OC(C)c1ccccc1 (stereo unspecified)	i	i	i	i	i
CCOc1ccc(S(=O)(=O)N2CCN(C(=S)NC3CC3)CC2)cc1	i	i	18*	i	i
CC(C)C1CC(CCNCc2ccc3c(c2)OCO3)(c2ccccc2)CCO1 (stereo unspecified)	i	122*	i	i	i
SMILES	TRPC6 inh	TRPC4 agonist	TRPC4 potent	TRPC4 inh	TRPC6 activator
CC(C)CCNC(=O)CCC(=O)NNc1nc2ccccc2c2nc(-c3ccccc3)nn12	i	i	23*	i	i
O=C(Nc1ccccc1N1CCN(C(=O)c2ccc(Cl)cc2)CC1)c1cccc([N+](=O)[O-])c1	i	i	i	-6*	i
Cc1ccc2occ(/C=N/NC(=O)[C@@H](N)Cc3ccccc3)c(=O)c2c1	i	i	12*	i	i
Cc1cc(C)nc(NC2=NCC(=O)N2c2cc(Cl)cc(Cl)c2)n1	i	i	i	i	i
COC(=O)c1ccc(NS(=O)(=O)c2ccc3[nH]c(=O)oc3c2)cc1	i	i	i	i	i
COc1ccccc1N=Cc1c(C)c(C#N)c2[nH]c3ccccc3n2c1=O	i	i	i	i	i
COc1ccc(-c2csc(N3CCC(c4ccccc4)C3)n2)cc1 (stereo unspecified)	i	i	i	i	i
COc1ccc(N(CC(=O)Nc2ccccc2F)S(=O)(=O)c2ccc(C)c([N+](=O)[O-])c2)cc1	i	i	i	i	i
CC(C)c1ccc(NC(=O)C2C3C=CC4(O3)C2C(=O)N(CCCN2CCCCC2)C4C(=O)NC2CCCCC2)cc1 (stereo unspecified)	i	66*	i	-6*	i
CC(=O)C1C(=O)C=C(c2cccs2)CC1c1ccccc1 (stereo unspecified)	i	i	i	i	i
COC(=O)[C@@]12CCCN1[C@H](c1ccc(-c3ccc(OC)cc3)cc1)[C@@H]1C(=O)N(C)C(=O)[C@@H]12	i	i	24*	i	i
COc1ccc(CCNC(=O)C2CCCN(c3ncnc4c3nc3n4CCCCC3)C2)c(OC)c1 (stereo unspecified)	i	i	i	i	i
CCN1CCN(C2=NC(=O)/C(=C/c3ccc(C)o3)S2)CC1	i	i	14*	i	i
O=C(Nc1ccccc1)OCCOc1ccc(Br)cc1	i	i	i	i	i
Cc1ccc(N(CC(=O)N2CCCC2)S(C)(=O)=O)c(C)c1	i	i	i	i	i
CC(C)N1CCC(=NNC(=O)c2ccccc2[N+](=O)[O-])CC1	i	i	i	i	i
Cc1cc(C2(c3cc(C)c(NC(=O)CN4CCOCC4)c(C)c3)CCCCC2)cc(C)c1NC(=O)CN1CCOCC1	i	i	i	i	i
Cc1nnc(Cl)c2nn(-c3ccccc3)c(C)c12	i	i	i	i	i
CCOC(=O)c1ccc(NC(=O)N2CCc3ccccc3C2)cc1	i	i	i	i	i
CC1CCCN(S(=O)(=O)c2coc(C(N)=O)c2)C1 (stereo unspecified)	i	i	i	i	i

Compound activity as filed in PubChem.
